The list is a sample of the results.
PGC1a Ac signal – compounds raising PGC1a acetylation signal, primary screen, PGC1a modulator project, cell-based, U2OS, AlphaScreen, signal-increasing mode; hit rate 0.21% among 350,000; activation, % at 15.6 µM; overnight;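 active = every replicate reaching activation of at least 50%, whatever the mean replicate activation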;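 also: hits raise the AlphaScreen acetylation signal above neutral controls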
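Incubation: overnight compound treatment, 37 °C. System: U2OS cells transduced with flag-tagged PGC1a and GCN5 acetyltransferase. Detection: AlphaScreen lysate read. Compound: single-point compound dosing.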
An asterisk follows results filed as active.

SMILES	PGC1a Ac signal
CS(=O)(=O)c1nc(-c2ccccc2)cc(C(F)(F)F)n1	-64
O=C(Nc1cc(S(=O)(=O)N2CCOCC2)ccc1Cl)c1cc([N+](=O)[O-])ccc1Cl	67*
Cc1nn(-c2ccccc2)c(Cl)c1C(=O)N1CCN(c2ncnc3c2cnn3-c2ccccc2)CC1	-59
O=C(CCSc1nnc(-c2ccc(O)cc2)o1)N1CCOCC1	-46
CC(=O)Nc1ccc(Sc2ccc([N+](=O)[O-])o2)cc1	438*
CCCCS(=O)(=O)/C=C\C=C/S(=O)(=O)CCCC	-97
CCOC(=O)CC(S(=O)(=O)c1ccccc1)S(=O)(=O)c1ccccc1	96*
O=C(Nc1cccc(Cl)c1)Nc1ccc2c(c1)OCO2	-59
C/C(=N\NC(=O)c1cc(C)[nH]n1)c1ccc(-c2ccccc2)cc1	-79
Cc1ccc(S(=O)(=O)N(C)C[C@@H]2OCCCC[C@H](C)Oc3ccc(NS(C)(=O)=O)cc3C(=O)N([C@@H](C)CO)C[C@@H]2C)cc1	-42
CCOC(=O)c1c2c(n(C)c1C)C(=O)C(=O)c1ccc(Br)cc1-2	83*
CCCCCCNC(=O)c1ncn[nH]1	-41
Cc1ccc(CC(=O)Nc2nccs2)cc1	-51
CCN1CCN(Cc2ccc(NC(=O)c3ccc(C)c(NC(=O)c4c[nH]c5cc(C(F)(F)F)ccc5c4=O)c3)cc2C(F)(F)F)CC1	-78
Cc1cc(NS(=O)(=O)c2ccc(NC(=O)CCCOc3ccccc3)cc2)no1	52*
CCc1ccc(NC(=O)C2CC=CCC2C(=O)O)cc1 (stereo unspecified)	82*
C/C(=C\C(=O)N1CCc2ccccc21)C(=O)O	60*
C[C@H]([C@@H](N)C(=O)N[C@@H](C(=O)O)[C@@H]1O[C@H](n2ccc(=O)[nH]c2=O)[C@@H](O)[C@H]1O)[C@@H](O)c1ccc(O)cn1	-46
CC(C)CC#Cc1ccc([C@@H]2[C@H](CO)N3CCCCN(S(=O)(=O)Cc4ccccc4)C[C@@H]23)cc1	61*
O=C(Nc1nc(-c2ccccn2)cs1)c1ccccc1-n1cnnn1	-43
Cn1c(CO)cnc1SCC(=O)c1ccc(Cl)cc1	-43
Nc1nc(F)nc2c1ncn2[C@@H]1O[C@H](CO)[C@@H](O)[C@H]1O	-83
COc1cccc(-c2ccc(C3[C@@H]4CN(S(=O)(=O)c5cccc(OC)c5)C[C@H]3N4)cc2)c1 (stereo partly specified)	57*
CCOC(=O)CSc1nnc(-c2ccc(OC)cc2)n1CC	100*
CN(C)c1ccnc2sc(C(N)=O)c(N)c12	-48
SMILES	PGC1a Ac signal
O=C1CCCC(O)=C1N=Nc1ccc2c(c1)OCO2	-47
Cc1ccc(-n2cccc2C(=S)N=P(N(C)C)(N(C)C)N(C)C)cc1	-85
COc1cccc2c1C(CO)N1C(C#N)C3CC(C(=O)O)C(C1C2)N3C (stereo unspecified)	-66
Cc1cc(SCC(=O)NC(=O)NCc2ccco2)nc2ccccc12	85*
COC(C[C@H]1O[C@@H]1[C@H](O)[C@H](C)OCc1ccccc1)OC	-47
CC(=O)c1ccc(NC(=O)CSCC(=O)Nc2ccc3ccccc3c2)cc1	-56
O=[N+]([O-])c1ccc(N=Nc2c(Cl)cc(O)cc2Cl)cc1	53*
O=C(Cc1ccncc1)NCC[C@H]1CC[C@@H](NC(=O)C2CC2)[C@H](CO)O1	-62
O=C(Cc1csc(N2CCOCC2)n1)N/N=C/c1cccc(O)c1	-56
CO[C@@H]1CN(C)C(=O)c2cc(NC(C)=O)ccc2OC[C@H](C)N(Cc2cc(F)ccc2F)C[C@H]1C	-55
COCCCNC(=O)c1cc(=O)n(Cc2ccc(Cl)cc2)c2ccccc12	-45
Cc1ccccc1S(=O)(=O)NCC[C@@H]1CC[C@H](NC(=O)C2CCOCC2)[C@@H](CO)O1	-45
CC(/C=C1\SC(=O)N(CCCC(=O)O)C1=O)=C\c1ccccc1	-43
CC(NCc1cccs1)C(=O)NC1CCCCC1 (stereo unspecified)	-45
C[C@H](CO)N1C[C@H](C)[C@H](CN(C)Cc2ccc(Oc3ccccc3)cc2)Oc2c(NC(=O)Nc3ccc4c(c3)OCO4)cccc2C1=O	-40
Cc1ccc(C(=O)Nc2nc(=O)n(C(=O)CC(C)C)s2)cc1	-48
O=C(CC1S/C(=N/N=C/c2c[nH]c3ccccc23)NC1=O)Nc1ccccc1 (stereo unspecified)	-42
Cc1ccc(NC(=O)Cn2ncc(Cl)c(Cl)c2=O)cc1S(=O)(=O)N1CCCCC1	90*
CCCCN=C1NC(=O)C(CC(=O)Nc2ccc(Cl)cc2)S1 (stereo unspecified)	171*
Cc1ccc(S(=O)(=O)OCCC2=CC(=O)CCN2Cc2ccccc2)cc1	-63
O=C1Nc2ccccc2N=C(c2ccccc2)C1N(Cc1ccc(F)cc1)C(=O)c1cccnc1 (stereo unspecified)	-41
CN(C)C(=O)C[C@@H]1CC[C@@H]2[C@H](COC[C@@H](O)CN2C(=O)C2CCOCC2)O1	-56
Cc1ccc(S(=O)(=O)N2CCN(S(=O)(=O)c3ccc(C)cc3)C2c2ccccc2)cc1	110*
N#CC1(NC(=O)Cn2ncc(Cl)c(Cl)c2=O)CCCCC1	98*
N#Cc1ccccc1S(=O)(=O)N1CCN(Cc2cc3c(cc2Br)OCCO3)CC1	105*
SMILES	PGC1a Ac signal
O=C(Cc1ccccn1)N[C@H]1CC[C@H](CCn2cc(-c3ccccc3)nn2)O[C@@H]1CO	76*
COc1ccc(C#Cc2ccc([C@@H]3[C@H](CO)N4CCCCN(C(=O)Nc5ccc(F)cc5)C[C@@H]34)cc2)cc1	71*
C=C1C(=O)[C@]23C[C@H]1CCC2[C@]1(C)CCC[C@@](C)(C(=O)O)C1C[C@@H]3O (stereo partly specified)	-47
c1ccc(CN2OCC3Cn4c(nc5ccccc54)C32)cc1 (stereo unspecified)	-41
CCC(=O)Nc1ccc(C(=O)Cn2ncc(Cl)c(Cl)c2=O)cc1	265*
CN(C)c1ccc(/C=N/N(CCC#N)C2=NS(=O)(=O)c3ccccc32)cc1	-52
CCS(=O)(=O)c1ccc(O)c(NC(=O)COc2ccc(Br)cc2)c1	-97
CN(C)C(=S)Nc1ccc(Br)c(Cl)c1	-52
O=C(COn1nnc2ccc(Cl)cc21)NC12CC3CC(CC(C3)C1)C2	-85
COc1ccc(NCc2nnc(SCC(=O)Nc3cc(C)cc(C)c3)o2)cc1	-52
Oc1ccc(-c2nc(-c3ccc(O)c(O)c3)cs2)cc1	-46
C[C@@H]1CN([C@@H](C)CO)C(=O)CCCn2nncc2CO[C@H]1CN(C)Cc1ccc(O)cc1	-45
C[C@H](CO)N1C[C@H](C)[C@H](CN(C)S(=O)(=O)c2cn(C)cn2)OCCCC[C@H](C)Oc2ccc(NC(=O)Nc3cccc4ccccc34)cc2C1=O	-52
O=c1[nH]c2nc(Cl)nc(Cl)c2[nH]1	-74
O=C1/C(=C\c2ccc(Cl)c(Cl)c2)CN(C(=O)CCN2CCOCC2)C/C1=C/c1ccc(Cl)c(Cl)c1	-54
CCC(CC)NC(=O)Cc1ccc(S(=O)(=O)N2CCOCC2)s1	52*
C=CC(=O)N1C/C(=C/c2ccccc2)C(=O)/C(=C\c2ccccc2)C1	-73
Cn1nc(C(C)(C)C)cc1NC(=O)C1(C)CCN1C(=O)C1(c2ccccc2)CCCC1 (stereo unspecified)	-55
O=c1[nH]c(/C=C/c2ccc([N+](=O)[O-])cc2)c([N+](=O)[O-])c(=O)[nH]1	-43
